Measurements reported in ChEMBL document CHEMBL1777776, “Identification of 2-mercaptohexanoic acids as dual inhibitors of 5-lipoxygenase and microsomal prostaglandin E₂ synthase-1” (Bioorg Med Chem, 2011).
Calls of active or inactive are those of the source. The calls are words filed in the database; no cut-off is given here.

Tests used:
[1] = molecular target: T1, Polyunsaturated fatty acid 5-lipoxygenase (Homo sapiens) (UniProt P09917); assay: Inhibition of human recombinant 5-lipoxygenase expressed in Escherichia coli BL21 assessed as enzyme product formation measured after washout
T1 sequence (whole entry): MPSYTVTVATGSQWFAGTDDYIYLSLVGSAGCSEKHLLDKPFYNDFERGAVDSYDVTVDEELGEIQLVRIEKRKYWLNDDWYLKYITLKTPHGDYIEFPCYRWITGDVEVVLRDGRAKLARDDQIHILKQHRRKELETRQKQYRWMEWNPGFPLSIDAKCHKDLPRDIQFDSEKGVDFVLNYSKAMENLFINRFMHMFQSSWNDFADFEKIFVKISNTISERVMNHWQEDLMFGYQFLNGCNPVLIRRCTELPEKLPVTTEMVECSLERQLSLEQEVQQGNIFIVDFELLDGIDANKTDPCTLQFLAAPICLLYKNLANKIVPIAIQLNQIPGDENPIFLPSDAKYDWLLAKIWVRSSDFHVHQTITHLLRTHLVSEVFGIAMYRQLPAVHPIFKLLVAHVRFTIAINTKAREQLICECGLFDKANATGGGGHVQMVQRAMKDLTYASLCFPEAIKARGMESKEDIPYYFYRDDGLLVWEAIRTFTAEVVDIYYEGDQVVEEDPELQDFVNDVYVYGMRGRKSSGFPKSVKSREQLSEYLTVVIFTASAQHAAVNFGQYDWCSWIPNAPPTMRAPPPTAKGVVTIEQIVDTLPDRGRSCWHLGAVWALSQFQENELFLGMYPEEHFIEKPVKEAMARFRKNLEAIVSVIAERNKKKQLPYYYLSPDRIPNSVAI
Method in brief: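 Human 5-LO expressed in E. coli BL21 (pT3-5LO), affinity-purified and used at once. 0.5 µg enzyme in 1 ml PBS/EDTA with 1 mM ATP preincubated with compound 5–10 min at 4 °C, then warmed 30 s at 37 °C. Reaction started with 2 mM CaCl₂ and AA (routinely 20 µM), with or without 1 µM 13(S)-HpODE. Run 10 min at 37 °C, stopped with ice-cold methanol, products analysed by HPLC. Washout: 10-fold dilution (10 to 1 µM).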

[2] = molecular target: T2, Cytosolic phospholipase A2 (Homo sapiens) (UniProt P47712); assay: Inhibition of cPLA2 assessed as residual activity at 10 uM after 5 mins
T2 sequence (whole entry): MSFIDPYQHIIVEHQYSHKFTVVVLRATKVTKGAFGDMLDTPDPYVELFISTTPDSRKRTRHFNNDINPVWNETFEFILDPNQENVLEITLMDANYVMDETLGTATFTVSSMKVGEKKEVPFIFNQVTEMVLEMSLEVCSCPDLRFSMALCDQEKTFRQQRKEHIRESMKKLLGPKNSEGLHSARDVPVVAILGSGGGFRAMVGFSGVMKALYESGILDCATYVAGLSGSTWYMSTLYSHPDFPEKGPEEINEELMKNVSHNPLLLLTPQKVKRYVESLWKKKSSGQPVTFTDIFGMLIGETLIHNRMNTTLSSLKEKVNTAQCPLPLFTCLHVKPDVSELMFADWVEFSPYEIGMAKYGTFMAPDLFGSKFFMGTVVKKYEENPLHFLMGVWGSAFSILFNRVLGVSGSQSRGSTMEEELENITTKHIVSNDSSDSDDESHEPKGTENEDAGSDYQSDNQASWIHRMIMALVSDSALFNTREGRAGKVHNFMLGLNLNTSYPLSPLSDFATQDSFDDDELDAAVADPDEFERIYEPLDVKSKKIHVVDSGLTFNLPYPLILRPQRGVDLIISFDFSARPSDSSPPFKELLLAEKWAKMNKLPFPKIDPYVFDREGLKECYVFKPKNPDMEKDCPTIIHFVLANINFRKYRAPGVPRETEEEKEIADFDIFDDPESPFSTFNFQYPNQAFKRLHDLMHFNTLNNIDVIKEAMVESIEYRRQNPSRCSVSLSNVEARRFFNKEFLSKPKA

[3] = system: A549; assay: Cytotoxicity against human A549 cells assessed as cell viability at 10 uM after 16 hrs by MTT assay; type: cell-based; settings: a549, 5 h, in the assay text read “5 hrs” for “16 hrs”
Method in brief: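 A549 cells plated at 4 × 10⁴ cells per well, incubated 16 h at 37 °C, 5% CO₂, then exposed to 10 µM compound or DMSO (≤0.3% final) for 5 h. MTT added for 4 h, formazan solubilized with SDS in 20 mM HCl, absorbance at 595 nm read relative to vehicle-treated cells.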

## CCCCC(Sc1ccc(OCCCOc2ccc(-c3ccccc3)cc2)cc1)C(=O)O (stereo not drawn)
[1]
  inhibition: Active
[2]
  Activity: 106%
[3]
  Activity: Non-toxic
